# Results gathered from unrelated publications.
# MCU: Calcium uniporter protein, mitochondrial (MCU, Homo sapiens, UniProt Q8NE86)
SMILES,target,read-out,action,technique,pH,IC50 [nM]
N.N.N.N.N.N.N.N.O=C(O)c1ccccc1.O=C(O)c1ccccc1.[N-3].[Ru+4].[Ru+4],MCU,transporter uptake,inhibitor,,,13.9
COc1cc(OC)c2c(O)c3c(=O)cc(C)oc3cc2c1,"Beta-secretase 1 (BACE1, Homo sapiens, UniProt P56817)",enzyme activity,inhibitor,FRET,,> 100000
N#CC(C#N)=Cc1cc(C(=O)CCl)c[nH]1,"Epidermal growth factor receptor (EGFR, Homo sapiens, UniProt P00533)",enzyme activity,inhibitor,mobility shift,,13000
CC(C)C[C@H](NC(=O)[C@H](Cc1ccccc1)NC(=O)[C@H](Cc1ccc(O)cc1)NC(=O)CNC(=O)[C@H](CCCCN)NC(=O)[C@H](CO)NC(=O)[C@H](CCC(N)=O)NC(=O)CNC(=O)[C@@H](NC(=O)[C@H](CO)NC(=O)[C@@H]1CCCN1C(=O)[C@H](CO)NC(=O)[C@H](CCC(N)=O)NC(=O)[C@H](Cc1ccc(O)cc1)NC(=O)[C@H](CCC(=O)O)NC(=O)[C@H](C)NC(=O)[C@H](CCCCN)NC(=O)[C@@H](N)Cc1ccccc1)C(C)C)C(=O)N[C@@H](Cc1ccccc1)C(=O)N[C@@H](CCCNC(=N)N)C(=O)N1CCC[C@H]1C(=O)N[C@@H](CCCNC(=N)N)C(=O)N[C@@H](CC(N)=O)C(N)=O,"Neuromedin-U receptor 2 (Mus musculus, UniProt Q8BZ39)",ligand displacement,,radioligand,,0.0302
CC(=O)Oc1ccc(-c2coc3c4c(c(CC=C(C)C)c(OC(C)=O)c3c2=O)OC(C)(C)C=C4)cc1OC(C)=O,"Serine/threonine-protein kinase mTOR (MTOR, Homo sapiens, UniProt P42345)",enzyme activity,inhibitor,ELISA,,6200
Cl.Cl.N.N.N.N.N.N.N.N.[N-3].[Ru+4].[Ru+4],MCU,transporter uptake,inhibitor,,,2.2
NCCN.NCCN.NCCN.[Co+3],MCU,transporter uptake,inhibitor,,,76
CC(C)C[C@H](NC(=O)[C@H](Cc1ccccc1)NC(=O)c1cnccn1)B(O)O,"Neutrophil elastase (ELANE, Homo sapiens, UniProt P08246)",enzyme activity,inhibitor,,,> 33000
O=S(=O)([O-])[O-].[Cu+2],"Delta-aminolevulinic acid dehydratase (Homo sapiens, UniProt P13716, C162A/K59N)",enzyme activity,inhibitor,absorbance,pH 8,2200
C[C@H](N)Cn1ncc2ccc3c(c21)CCCO3,"D(2) dopamine receptor (DRD2, Homo sapiens, UniProt P14416)",ligand displacement,,radioligand,,> 100000
COc1ccc(C(=O)O)cc1S(=O)(=O)Nc1ccc(C(F)(F)F)cc1N1CCCCC1,"Endoplasmic reticulum aminopeptidase 2 (ERAP2, Homo sapiens, UniProt Q6P179, K392N)",enzyme activity,inhibitor,fluorescence,,27000
